Results as given in ChEMBL document CHEMBL3243948, “Vitamin B6 antagonists obtained by replacing or modifying the 2-methyl group” (J Med Chem, 1977).
Calls of active or inactive are those of the source. No cut-off for these calls is given here.

Tests used:
TA3 [1] = assay: Growth inhibition of mouse TA3 cells in presence of 10^-5 M pyridoxal; format: functional
Method in brief: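 TA3 mouse mammary adenocarcinoma cells grown in complete Eagle's medium, which holds a higher pyridoxal level than the minimal medium. Compounds were tested for growth inhibition.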

TA3 [2] = assay: Growth inhibition of mouse TA3 cells in presence of 10^-7 M pyridoxal; format: functional
Method in brief: (§1)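 Mouse mammary adenocarcinoma TA3 cells cultured in Eagle's medium with minimal pyridoxal (1 X 10^-7 M) to sustain growth. Compounds were scored for inhibition of growth.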

Pyridoxal kinase = target: T1, Pyridoxal kinase (Homo sapiens, UniProt O00764); assay: Competitive inhibition of pyridoxal phosphokinase (unknown origin)
T1 sequence (O00764 whole entry): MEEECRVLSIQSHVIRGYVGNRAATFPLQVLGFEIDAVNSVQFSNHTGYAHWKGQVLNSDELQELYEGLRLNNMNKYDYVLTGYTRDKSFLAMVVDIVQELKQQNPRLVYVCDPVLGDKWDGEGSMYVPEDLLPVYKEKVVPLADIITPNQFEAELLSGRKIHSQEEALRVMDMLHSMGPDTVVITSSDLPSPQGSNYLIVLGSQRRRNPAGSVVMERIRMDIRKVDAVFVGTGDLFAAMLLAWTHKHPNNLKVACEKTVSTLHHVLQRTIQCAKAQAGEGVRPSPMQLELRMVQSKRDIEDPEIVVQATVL
Method in brief: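 Inhibitor tested against pyridoxal phosphokinase-catalysed phosphorylation of pyridoxal (substrate). Ki derived from competitive kinetics.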

TA3 [3] = assay: Growth inhibition of mouse TA3 cells at 1 X 10^-4 M in presence of 10^-7 M pyridoxal; format: functional, cell-based
TA3 [4] = assay: Growth inhibition of mouse TA3 cells in presence of 10^-7 M pyridoxal relative to control; format: functional; method in brief: as §1
[5] = Mus musculus, TA3, read-out: ID50 (the source's name)

`OCc1cnc(Cl)c(O)c1CO` was tested, and the “growth inhibition (GI)” value (TA3 [1]) was “inactive”, the ID50 (TA3 [2]) was 4.5 ×10⁻⁵ M and the Ki (Pyridoxal kinase) was 24 µM.

`COc1cncc2c1C(=O)OC2=O` was tested, and the “growth inhibition (GI)” value (TA3 [3]) was “inactive”.

For `NC(=O)c1ncc(CO)c(CO)c1O`, the “growth inhibition (GI)” value (TA3 [4]) was 40% and the ID50 (TA3 [2]) was 1 ×10⁻⁴ M.

Compound `CC1(C)OCc2cnc(CCl)c(OCc3ccccc3)c2CO1.Cl` has an ID50 (TA3 [2]) of 12 ×10⁻⁵ M.

`NCc1ncc(CO)c(CO)c1O` was tested, and the “growth inhibition (GI)” value (TA3 [4]) was 25% and the ID50 (TA3 [2]) was 1 ×10⁻⁵ M.

Compound `O=Cc1ncc(CO)c(CO)c1O` has an ID50 (TA3 [2]) of 1.7 ×10⁻⁴ M.

For `COc1c(C)ncc(CO)c1CO`, the “growth inhibition (GI)” value (TA3 [3]) was “inactive”.

In the case of `COc1cncc(CO)c1CO`, the “growth inhibition (GI)” value (TA3 [3]) is reported as “inactive”.

Work on `N/N=C/c1ncc(CO)c(CO)c1O` yielded an ID50 (TA3 [2]) of 2.3 ×10⁻⁴ M.

For `Cn1c(=O)oc2c(CO)c(CO)cnc21`, the ID50 (TA3 [2]) was >1 ×10⁻⁴ M.

`COC(=O)c1cncc(OC)c1C(=O)OC` was tested, and the “growth inhibition (GI)” value (TA3 [3]) was “inactive”.

With `COc1cncc(C(=O)O)c1C(=O)O` the “growth inhibition (GI)” value (TA3 [3]) was “inactive”.

With `O=C(O)c1ncc(CO)c(CO)c1O` the ID50 (TA3 [2]) was >1 ×10⁻⁴ M.

In the case of `CCOC(=O)c1cncc(OC)c1C(=O)OCC`, the “growth inhibition (GI)” value (TA3 [3]) is reported as “inactive”.

For `C=Cc1ncc(CO)c(CO)c1O`, the IC50 (TA3 [1]; [5]) was 9.4 µM and the IC50 (TA3 [2]; [5]) was 9.4 µM.

With `CNc1ncc(CO)c(CO)c1O.Cl` the “growth inhibition (GI)” value (TA3 [4]) was 15% and the ID50 (TA3 [2]) was 1 ×10⁻⁴ M.

In the case of `O=C(SCc1ncc(CO)c(CO)c1OCc1ccccc1)c1ccccc1`, the ID50 (TA3 [2]) is reported as 3 ×10⁻⁵ M.

For `COc1c(C(=O)O)ncc(C(=O)O)c1C(=O)O`, the “growth inhibition (GI)” value (TA3 [3]) was “inactive”.

With `C#Cc1ncc(CO)c(CO)c1O` the Ki (Pyridoxal kinase) was 105 µM.

In the case of `Cl.Nc1ncc(CO)c(CO)c1O`, the “growth inhibition (GI)” value (TA3 [1]) is reported as “inactive” and the ID50 (TA3 [2]) is reported as 1.25 ×10⁻⁵ M.

For `OCc1cnc(/C=N/N=C/c2ncc(CO)c(CO)c2O)c(O)c1CO`, the ID50 (TA3 [1]) was 1.1 ×10⁻⁵ M and the ID50 (TA3 [2]) was 1.6 ×10⁻⁵ M.

Compound `Br.COC(=O)N(C)c1ncc(CO)c(CO)c1OCc1ccccc1` has an ID50 (TA3 [2]) of 1.6 ×10⁻⁴ M.

With `OCc1cnc(F)c(O)c1CO` the ID50 (TA3 [2]) was >1 ×10⁻⁴ M.
